The subject of test [1] is Priestia megaterium. As to the kind of experiment: Antibacterial activity against Bacillus megaterium ATCC 9885 at 50 mg/mL after 24 hrs by agar well diffusion method. It counts as functional.
The subject of test [2] is Micrococcus luteus. Kind of test: Antibacterial activity against Sarcina lutea at 50 mg/mL after 24 hrs by agar well diffusion method. It counts as functional. On the technique in general: In agar diffusion tests the substance spreads into inoculated agar from a disc or well.
The subject of test [3] is Escherichia coli. As to the kind of experiment: Antibacterial activity against Escherichia coli ATCC 25922 at 50 mg/mL after 24 hrs by agar well diffusion method. It counts as functional, organism-based. In a few lines:
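Agar well diffusion: bacterial suspension at 1 × 10⁸ CFU/mL spread on nutrient agar; 10 mm wells cut in solidified agar and filled with compound in DMSO; plates incubated 24 h at 37 °C; inhibition zone diameter read; DMSO as negative control.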

The test system of test [4] is Candida albicans. As to the kind of experiment: Antifungal activity against Candida albicans NRRL Y-477 at 50 mg/mL after 48 hrs by agar well diffusion method. It counts as functional.
For test [5], the system named is Saccharomyces cerevisiae. As to the kind of experiment: Antifungal activity against Saccharomyces cerevisiae at 50 mg/mL after 48 hrs by agar well diffusion method. It counts as functional.
Test [6] deals with Aspergillus niger. Kind of test: Antifungal activity against Aspergillus niger at 50 mg/mL after 48 hrs by agar well diffusion method. The class given is functional.
The test system of test [7] is Staphylococcus aureus. Kind of test: Antibacterial activity against Staphylococcus aureus ATCC 29213 after 24 hrs by two fold serial dilution method. The class given is functional.
Test [8] concerns Bacillus subtilis. Kind of test: Antibacterial activity against Bacillus subtilis ATCC 6633 after 24 hrs by two fold serial dilution method. The class given is functional.
Test [9] deals with Priestia megaterium. As to the kind of experiment: Antibacterial activity against Bacillus megaterium ATCC 9885 after 24 hrs by two fold serial dilution method. It counts as functional.
The test system of test [10] is Micrococcus luteus. As to the kind of experiment: Antibacterial activity against Sarcina lutea after 24 hrs by two fold serial dilution method. It counts as functional.
The subject of test [11] is Klebsiella pneumoniae. Kind of test: Antibacterial activity against Klebsiella pneumoniae ATCC 13883 after 24 hrs by two fold serial dilution method. The class given is functional.
Test [12] relates to Pseudomonas aeruginosa. As to the kind of experiment: Antibacterial activity against Pseudomonas aeruginosa ATCC 27953 after 24 hrs by two fold serial dilution method. It counts as functional.
Test [13] has as its system Escherichia coli. As to the kind of experiment: Antibacterial activity against Escherichia coli ATCC 25922 after 24 hrs by two fold serial dilution method. The class given is functional.
Test [14] deals with Candida albicans. Kind of test: Antifungal activity against Candida albicans NRRL Y-477 after 48 hrs by two fold serial dilution method. The class given is functional. The gist of the method:
(§1)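 Two-fold serial broth dilution in a suitable broth, run only on compounds giving inhibition zones of at least 16 mm. Final concentrations were […]. Each 5 mL received 0.1 mL inoculum and was incubated 48 h at 28 °C. MIC was the lowest concentration without growth.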

Test [15] deals with Saccharomyces cerevisiae. As to the kind of experiment: Antifungal activity against Saccharomyces cerevisiae after 48 hrs by two fold serial dilution method. It counts as functional. The gist of the method:
as §1

In test [16] the test system is Aspergillus niger. Kind of test: Antifungal activity against Aspergillus niger after 48 hrs by two fold serial dilution method. The class given is functional. In a few lines:
as §1

In test [17] the test system is Staphylococcus aureus. The note with it: ATCC 29213, 50 mg/mL.
The subject of test [18] is Bacillus subtilis. To be noted: ATCC 6633, 50 mg/mL.
Test [19] relates to Klebsiella pneumoniae. The note with it: ATCC 13883, 50 mg/mL.
Test [20] has as its system Pseudomonas aeruginosa. To be noted: ATCC 27953, 50 mg/mL.
The subject of test [21] is Staphylococcus aureus. As to the kind of experiment: microbe, parasite or virus in culture. The note with it: ATCC 29213, 24 h, read-out: DIZ.
Test [22] relates to Bacillus subtilis. Kind of test: microbe, parasite or virus in culture. To be noted: ATCC 6633, 24 h, read-out: DIZ.
Test [23] relates to Klebsiella pneumoniae. As to the kind of experiment: microbe, parasite or virus in culture. The note with it: ATCC 13883, 24 h, read-out: DIZ.
Test [24] relates to Pseudomonas aeruginosa. As to the kind of experiment: microbe, parasite or virus in culture. To be noted: ATCC 27953, 24 h, read-out: DIZ.

Converted amounts (≈) assume the structure as drawn. The source made the active and inactive calls. No cut-off for these calls is given here.

Turning to `Clc1ccccc1C(c1ccccc1)(c1ccccc1)n1ccnc1` [CLOTRIMAZOLE], the “diameter of the inhibition zone (DIZ)” value with Priestia megaterium [1], in the test with Micrococcus luteus [2] and with Escherichia coli [3] was “inactive” in each case. In addition, the zone of inhibition at 50000 µg/mL in the test with Candida albicans [4] (NRRL Y-477, 48 h, read-out: DIZ) was 30 mm; in the test with Saccharomyces cerevisiae [5] (read-out: DIZ) it was 31 mm; with Aspergillus niger [6] (read-out: DIZ) it was 33 mm. The MIC entry in the test with Staphylococcus aureus [7], in the test with Bacillus subtilis [8], with Priestia megaterium [9], with Micrococcus luteus [10], in the test with Klebsiella pneumoniae [11] and with Pseudomonas aeruginosa [12] was “inactive” each time. For the same compound, the MIC entry in the test on Escherichia coli [13] was “inactive”. The MIC is 25 µg/mL (≈ 72.5 µM) in the test with Candida albicans [14] (NRRL Y-477, 48 h); 25 µg/mL (≈ 72.5 µM) against Saccharomyces cerevisiae [15]; 25 µg/mL (≈ 72.5 µM) with Aspergillus niger [16]. The DIZ result in the test on Staphylococcus aureus [17], with Bacillus subtilis [18], with Klebsiella pneumoniae [19] and in the test with Pseudomonas aeruginosa [20] was “inactive” each time.

With `O=C(O)c1cn(C2CC2)c2cc(N3CCNCC3)c(F)cc2c1=O` [CIPROFLOXACIN], the zone of inhibition at 50000 µg/mL in the test with Priestia megaterium [1] (ATCC 9885, 24 h, read-out: DIZ) was 24 mm; in the test on Micrococcus luteus [2] (read-out: DIZ), 20 mm; in the test on Staphylococcus aureus [21], 20 mm; with Bacillus subtilis [22], 22 mm; in the test on Klebsiella pneumoniae [23], 25 mm; in the test with Pseudomonas aeruginosa [24] it was 24 mm. For the same compound, the “diameter of the inhibition zone (DIZ)” value in the test with Candida albicans [4], with Saccharomyces cerevisiae [5] and in the test on Aspergillus niger [6] was “inactive” throughout. The MIC was found to be 25 µg/mL (≈ 75.4 µM) with Bacillus subtilis [8] (ATCC 6633, 24 h); 25 µg/mL (≈ 75.4 µM) with Priestia megaterium [9] (ATCC 9885, 24 h); 25 µg/mL (≈ 75.4 µM) in the test with Micrococcus luteus [10]; 25 µg/mL (≈ 75.4 µM) against Klebsiella pneumoniae [11] (ATCC 13883, 24 h); 25 µg/mL (≈ 75.4 µM) against Escherichia coli [13] (ATCC 25922, 24 h). For the same compound, the MIC entry with Candida albicans [14], in the test with Saccharomyces cerevisiae [15] and in the test with Aspergillus niger [16] was “inactive” in each case.

Usually MIC stands for the lowest concentration found to suppress growth.
